# Source: ChEMBL document CHEMBL5678798 (Clin Cancer Res, 2009)
# Active and inactive are the calls of the source. The rule behind the calls is not given here.
# How the values were obtained:
# HT-29 = assay: Antiproliferative activity against human HT-29 cells assessed as reduction in cell viability after 72 hrs by CellTiter-Glo assay; assay type: functional, cell-based; details: HT-29, 72 h
# Summary of the method: (§1)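 Cells seeded in 96-well plates, left overnight at 37°C, then exposed to a range of test concentrations for 72 h. Viability read by CellTiter-Glo luminescence; IC50 from four-parameter curve fit. Lines kept at 37°C, 5% CO2, in recommended growth medium.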
# [1] = Antiproliferative activity against human SR-786 cells assessed as reduction in cell viability after 72 hrs by CellTiter-Glo assay; assay type: functional, cell-based; details: SR-786, 72 h; summary of the method: as §1
# HeLa = assay: Antiproliferative activity against human HeLa cells assessed as reduction in cell viability after 72 hrs by CellTiter-Glo assay; assay type: functional, cell-based; summary of the method: as §1
# [2] = Antiproliferative activity against IGF1-stimulated mouse NIH-3T3/LISN cells over expressing human IGF1R assessed as reduction in cell viability preincubated for 2 hr followed by IGF1R stimulation and measured after 72 hrs by CellTiter-Glo assay; assay type: functional, cell-based
# Summary of the method: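 NIH-3T3 overexpressing human IGF-IR, kept in DMEM/10% FBS with 500 µg/mL G418. Seeded on collagen-coated 96-well plates and allowed to adhere 24 h. Switched to serum-free medium, compound or DMSO added for 2 h, then IGF-I 30 ng/mL. Incubated 72 h at 37°C. Read by CellTiter-Glo; IC50 by four-parameter fit.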
# [3] = Cytotoxicity against HUVEC cells assessed as reduction in cell viability after 72 hrs by CellTiter-Glo assay; assay type: toxicity, cell-based; details: human; summary of the method: as §1
# COLO 205 [4] = assay: Induction of cell cycle arrest in human COLO 205 cells assessed as increase in cells accumulation at G1 phase at 0.03 to 10 uM incubated for 24 to 48 hrs by propidium iodide staining based flow cytometric analysis; assay type: functional; details: dose 0.03-10 µM, time lower 24.0 hrs, time upper […]
# Summary of the method: (§2)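 COLO 205, MCF-7 or NCI-H929 cells seeded in 96-well plates overnight at 37°C, then exposed to DMSO or increasing compound concentrations for 24 or 48 h. Fixed and stained with propidium iodide (Vindelov method), then analysed by flow cytometry for sub-G1, G1, S and G2-M fractions. Experiment repeated twice.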
# MCF7 = assay: Induction of cell cycle arrest in human MCF7 cells assessed as cells accumulation at S phase at 1 umol/L incubated for 48 hrs by propidium iodide staining based flow cytometric analysis (reference value: 10%); assay type: functional; details: dose 1 µmol/L, at 1 µM; summary of the method: as §2
# NCI-H929 = assay: Induction of cell cycle arrest in human NCI-H929 cells assessed as cells accumulation at S phase at 1 umol/L incubated for 48 hrs by propidium iodide staining based flow cytometric analysis (reference value: 15%); assay type: functional; details: dose 1 µmol/L, at 1 µM; summary of the method: as §2
# COLO 205 [5] = assay: Induction of cell cycle arrest in human COLO 205 cells assessed as cells accumulation at G2 phase at 1 umol/L incubated for 48 hrs by propidium iodide staining based flow cytometric analysis (reference value: 22%); assay type: functional; details: dose 1 µmol/L, at 1 µM; summary of the method: as §2
# [6] = In vivo inhibition of IGF1R in mouse NIH-3T3/LISN cells implanted in IGF1-stimulated nu/nu CD-1 mouse assessed as reduction in IGF1R phosphorylation at 30 mg/kg, po pretreated for 4 to 8 hrs followed by IGF1 stimulation and measured after 10 min by […] relative to control; assay type: functional; details: time 240-490 min
# Summary of the method: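 Time course: tumor-bearing female nu/nu CD-1 mice, three per group, given a single oral 30 mg/kg dose or vehicle. IGF-I given 10 min before blood and tumor collection at each time point. Tumor phospho-IGF-IR/total IGF-IR measured by capture-plate europium phosphotyrosine assay and expressed as % of ligand-stimulated control.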
# [7] = biological target: Receptor tyrosine-protein kinase erbB-2 (Homo sapiens, UniProt P04626); assay: Inhibition of ErbB2 (unknown origin)
# [8] = biological target: MAP kinase-activated protein kinase 2 (Homo sapiens, UniProt P49137); assay: Inhibition of MAPKAPK2 (unknown origin)
# MAP kinase-activated protein kinase 2, sequence (P49137 whole entry): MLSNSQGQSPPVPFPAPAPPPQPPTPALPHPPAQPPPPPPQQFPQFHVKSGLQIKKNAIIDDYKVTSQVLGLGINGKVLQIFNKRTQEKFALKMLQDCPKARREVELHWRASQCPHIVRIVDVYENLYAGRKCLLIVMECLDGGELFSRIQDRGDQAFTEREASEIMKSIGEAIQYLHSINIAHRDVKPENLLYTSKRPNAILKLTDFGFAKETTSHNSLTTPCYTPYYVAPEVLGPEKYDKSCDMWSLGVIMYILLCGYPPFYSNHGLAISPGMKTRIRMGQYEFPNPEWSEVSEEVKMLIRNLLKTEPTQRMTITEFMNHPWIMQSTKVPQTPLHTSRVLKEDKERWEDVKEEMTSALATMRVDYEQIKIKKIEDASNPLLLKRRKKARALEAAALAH
# [9] = biological target: Serine/threonine-protein kinase BRSK1 (Homo sapiens) (UniProt Q8TDC3); assay: Inhibition of N-terminal 6His-tagged recombinant human BrSK1 (2 to end residues) expressed in baculovirus infected Sf21 cells at 0.3 uM by filter binding assay relative to control
# Serine/threonine-protein kinase BRSK1 (Homo sapiens), sequence (Q8TDC3 whole entry): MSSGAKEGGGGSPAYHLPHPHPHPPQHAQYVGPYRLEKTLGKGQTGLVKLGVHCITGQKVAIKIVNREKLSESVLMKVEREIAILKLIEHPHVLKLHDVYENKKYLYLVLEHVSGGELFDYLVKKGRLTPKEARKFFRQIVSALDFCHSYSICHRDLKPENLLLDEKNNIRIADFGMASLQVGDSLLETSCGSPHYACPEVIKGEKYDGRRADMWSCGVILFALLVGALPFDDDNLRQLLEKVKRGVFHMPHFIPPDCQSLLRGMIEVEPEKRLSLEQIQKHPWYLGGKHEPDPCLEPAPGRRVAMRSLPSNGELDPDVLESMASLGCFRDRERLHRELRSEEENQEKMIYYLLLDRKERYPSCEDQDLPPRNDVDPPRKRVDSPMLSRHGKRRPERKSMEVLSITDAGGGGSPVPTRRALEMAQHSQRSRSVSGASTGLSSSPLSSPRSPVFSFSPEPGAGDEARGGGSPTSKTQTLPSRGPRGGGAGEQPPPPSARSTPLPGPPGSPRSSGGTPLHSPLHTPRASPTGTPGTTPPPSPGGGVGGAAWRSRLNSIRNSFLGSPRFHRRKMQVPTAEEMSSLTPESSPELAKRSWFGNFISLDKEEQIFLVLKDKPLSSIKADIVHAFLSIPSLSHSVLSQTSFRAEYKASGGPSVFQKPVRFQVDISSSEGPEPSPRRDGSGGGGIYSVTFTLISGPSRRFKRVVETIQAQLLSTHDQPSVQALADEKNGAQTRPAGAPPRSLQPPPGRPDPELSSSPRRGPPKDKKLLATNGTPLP
# Summary of the method: (§3)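 KinaseProfiler panel of 233 kinases: radiometric filter-binding activity assays with compound at 0.3 or 3 µmol/L. Read-out is percent inhibition.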
# [10] = biological target: Dual specificity mitogen-activated protein kinase kinase 7 (Homo sapiens) (UniProt O14733); assay: Inhibition of N-terminal GST-tagged recombinant human MKK7beta (2 to end residues) expressed in Escherichia coli at 0.3 uM by filter binding assay relative to control
# Summary of the method: (§4)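 Outsourced single-concentration screen in a commercial panel of 233 protein kinases, run as radiometric filter-binding activity assays. Test agent was tested at 0.3 or 3 µmol/L, as given in each line, from a 10 mmol/L DMSO stock. Activity is expressed as percent inhibition relative to control.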
# [11] = biological target: Protein-tyrosine kinase 2-beta (Homo sapiens) (UniProt Q14289); assay: Inhibition of N-Terminal His6-tagged recombinant full-length human Pyk2 expressed in baculovirus infected Sf21 cells at 0.3 uM by filter binding assay relative to control; summary of the method: as §3
# Protein-tyrosine kinase 2-beta (Homo sapiens), sequence (Q14289 whole entry, looked up): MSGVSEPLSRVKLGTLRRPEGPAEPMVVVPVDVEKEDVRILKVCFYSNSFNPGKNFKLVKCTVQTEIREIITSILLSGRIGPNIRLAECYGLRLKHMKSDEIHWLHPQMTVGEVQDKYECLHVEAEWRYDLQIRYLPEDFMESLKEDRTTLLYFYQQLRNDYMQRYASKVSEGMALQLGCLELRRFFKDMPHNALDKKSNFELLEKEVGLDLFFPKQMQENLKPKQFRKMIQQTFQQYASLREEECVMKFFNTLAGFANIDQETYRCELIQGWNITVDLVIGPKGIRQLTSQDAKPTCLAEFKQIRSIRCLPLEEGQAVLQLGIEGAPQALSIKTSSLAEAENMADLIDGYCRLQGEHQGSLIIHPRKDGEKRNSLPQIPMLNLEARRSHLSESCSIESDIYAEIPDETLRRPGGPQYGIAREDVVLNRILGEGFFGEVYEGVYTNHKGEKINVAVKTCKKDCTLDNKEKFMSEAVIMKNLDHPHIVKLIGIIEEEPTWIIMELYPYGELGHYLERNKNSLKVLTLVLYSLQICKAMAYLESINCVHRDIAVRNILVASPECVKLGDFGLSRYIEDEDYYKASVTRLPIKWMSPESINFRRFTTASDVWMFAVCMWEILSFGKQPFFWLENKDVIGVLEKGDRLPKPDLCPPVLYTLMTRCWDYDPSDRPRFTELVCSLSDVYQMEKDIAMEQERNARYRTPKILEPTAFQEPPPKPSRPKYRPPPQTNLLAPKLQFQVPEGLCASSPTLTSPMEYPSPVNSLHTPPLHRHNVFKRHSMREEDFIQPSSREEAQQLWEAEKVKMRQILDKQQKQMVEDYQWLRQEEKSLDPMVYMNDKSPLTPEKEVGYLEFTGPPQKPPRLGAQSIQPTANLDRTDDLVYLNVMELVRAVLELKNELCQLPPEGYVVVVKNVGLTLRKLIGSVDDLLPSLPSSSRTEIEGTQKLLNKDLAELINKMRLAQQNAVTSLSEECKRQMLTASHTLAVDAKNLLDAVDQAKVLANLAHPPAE
# [12] = biological target: Serine/threonine-protein kinase TAO2 (Homo sapiens) (UniProt Q9UL54); assay: Inhibition of N-terminal 6His-tagged recombinant human TAO2 expressed in Sf21 cells at 0.3 uM by filter binding assay relative to control; summary of the method: as §4
# [13] = biological target: Activin receptor type-1B (Homo sapiens) (UniProt P36896); assay: Inhibition of N-terminal GST-tagged recombinant human ALK4 (150 to end residues) expressed in baculovirus infected Sf21 cells at 3 uM by filter binding assay relative to control; summary of the method: as §4
# Activin receptor type-1B (Homo sapiens), sequence (P36896 whole entry): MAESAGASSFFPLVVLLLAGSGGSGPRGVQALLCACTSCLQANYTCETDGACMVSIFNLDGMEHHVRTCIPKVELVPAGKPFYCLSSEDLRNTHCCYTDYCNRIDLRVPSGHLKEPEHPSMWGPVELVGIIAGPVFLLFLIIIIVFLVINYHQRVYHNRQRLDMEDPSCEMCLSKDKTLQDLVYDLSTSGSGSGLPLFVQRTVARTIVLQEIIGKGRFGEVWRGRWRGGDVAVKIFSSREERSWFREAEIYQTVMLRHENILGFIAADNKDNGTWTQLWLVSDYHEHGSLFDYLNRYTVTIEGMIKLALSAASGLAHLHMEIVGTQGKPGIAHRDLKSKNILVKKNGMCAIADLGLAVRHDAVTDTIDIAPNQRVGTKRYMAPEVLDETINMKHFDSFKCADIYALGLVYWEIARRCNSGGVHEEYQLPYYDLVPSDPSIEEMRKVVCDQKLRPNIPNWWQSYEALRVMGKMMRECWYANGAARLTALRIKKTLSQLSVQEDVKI
# [14] = biological target: Protein-tyrosine kinase 6 (Homo sapiens) (UniProt Q13882); assay: Inhibition of N-terminal His6-tagged recombinant full-length human BRK expressed in baculovirus infected Sf21 cells at 3 uM by filter binding assay relative to control
# [15] = biological target: Fibroblast growth factor receptor 3 (Homo sapiens) (UniProt P22607); assay: Inhibition of N-terminal His6-tagged recombinant human FGFR3 (447 to 761 residues) expressed in Sf21 cells at 3 uM by filter binding assay relative to control
# [16] = biological target: MAP kinase-interacting serine/threonine-protein kinase 2 (Homo sapiens) (UniProt Q9HBH9); assay: Inhibition of N-terminal 6His-tagged recombinant human full-length Mnk2 expressed in baculovirus infected Sf21 cells at 3 uM by filter binding assay relative to control; summary of the method: as §4
# Aurora kinase A = Aurora kinase A (Homo sapiens, UniProt O14965); assay: Inhibition of N-terminal 6His-tagged recombinant full-length human Aurora-A expressed in Sf21 cells by filter binding assay
# Aurora kinase A, sequence (O14965 whole entry, the tested form may be a part): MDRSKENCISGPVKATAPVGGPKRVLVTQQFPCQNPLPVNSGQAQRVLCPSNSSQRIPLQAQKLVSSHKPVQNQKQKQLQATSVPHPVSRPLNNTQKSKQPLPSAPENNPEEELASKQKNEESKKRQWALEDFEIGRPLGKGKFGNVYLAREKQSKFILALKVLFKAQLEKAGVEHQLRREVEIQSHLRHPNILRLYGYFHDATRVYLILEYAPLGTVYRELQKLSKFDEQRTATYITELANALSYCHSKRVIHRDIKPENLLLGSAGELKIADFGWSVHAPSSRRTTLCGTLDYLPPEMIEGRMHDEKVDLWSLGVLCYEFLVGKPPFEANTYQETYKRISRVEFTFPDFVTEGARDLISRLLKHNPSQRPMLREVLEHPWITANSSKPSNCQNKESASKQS
# [17] = biological target: Tyrosine-protein kinase HCK (Homo sapiens, UniProt P08631); assay: Inhibition of N-terminal 6His-tagged recombinant human Hck (230 to 497 residues) expressed in baculovirus infected Sf21 cells by filter binding assay
# [18] = biological target: Serine/threonine-protein kinase PAK 3 (Homo sapiens, UniProt O75914); assay: Inhibition of C-terminal His6-tagged recombinant human full-length PAK3 expressed in baculovirus infected Sf21 cells by filter binding assay
# Serine/threonine-protein kinase PAK 3, sequence (O75914 whole entry): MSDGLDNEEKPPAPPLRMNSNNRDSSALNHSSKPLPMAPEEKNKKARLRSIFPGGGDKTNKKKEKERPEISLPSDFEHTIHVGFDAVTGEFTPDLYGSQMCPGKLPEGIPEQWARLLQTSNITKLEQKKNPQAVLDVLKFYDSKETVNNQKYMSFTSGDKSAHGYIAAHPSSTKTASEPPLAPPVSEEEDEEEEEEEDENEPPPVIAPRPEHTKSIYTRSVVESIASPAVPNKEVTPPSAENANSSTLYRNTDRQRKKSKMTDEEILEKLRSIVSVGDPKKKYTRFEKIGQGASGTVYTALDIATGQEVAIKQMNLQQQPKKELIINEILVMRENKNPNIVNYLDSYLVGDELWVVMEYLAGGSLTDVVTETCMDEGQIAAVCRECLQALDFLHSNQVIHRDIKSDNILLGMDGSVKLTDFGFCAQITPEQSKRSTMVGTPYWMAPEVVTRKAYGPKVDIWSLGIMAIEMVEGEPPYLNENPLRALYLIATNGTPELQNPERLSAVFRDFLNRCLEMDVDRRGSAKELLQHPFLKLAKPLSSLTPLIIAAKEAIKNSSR
# [19] = biological target: Insulin receptor (Mus musculus) (UniProt P15208); details: CD-1, dose 30.0 mg/kg, route po, time 2-24 hrs
# Insulin receptor (Mus musculus), sequence (P15208 28-748 limits assumed): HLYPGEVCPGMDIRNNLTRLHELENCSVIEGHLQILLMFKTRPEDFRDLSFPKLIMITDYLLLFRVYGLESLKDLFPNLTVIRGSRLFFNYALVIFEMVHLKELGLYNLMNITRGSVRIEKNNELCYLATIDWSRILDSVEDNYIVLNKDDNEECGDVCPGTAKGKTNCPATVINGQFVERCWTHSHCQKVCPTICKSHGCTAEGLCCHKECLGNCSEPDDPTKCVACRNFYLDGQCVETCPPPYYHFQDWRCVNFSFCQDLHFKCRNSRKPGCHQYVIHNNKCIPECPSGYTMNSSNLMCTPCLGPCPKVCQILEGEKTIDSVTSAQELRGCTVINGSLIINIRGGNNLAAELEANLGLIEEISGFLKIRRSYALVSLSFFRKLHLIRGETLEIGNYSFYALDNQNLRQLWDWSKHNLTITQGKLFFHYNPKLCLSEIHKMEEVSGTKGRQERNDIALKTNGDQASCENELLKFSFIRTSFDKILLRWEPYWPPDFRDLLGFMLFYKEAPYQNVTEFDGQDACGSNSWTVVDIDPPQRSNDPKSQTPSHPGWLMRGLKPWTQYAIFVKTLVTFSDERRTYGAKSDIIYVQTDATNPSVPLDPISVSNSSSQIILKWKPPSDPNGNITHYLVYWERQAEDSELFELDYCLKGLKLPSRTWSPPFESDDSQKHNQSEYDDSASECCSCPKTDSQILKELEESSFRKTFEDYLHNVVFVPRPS
# Insulin receptor (Mus musculus), sequence (P15208 753-1372 limits assumed): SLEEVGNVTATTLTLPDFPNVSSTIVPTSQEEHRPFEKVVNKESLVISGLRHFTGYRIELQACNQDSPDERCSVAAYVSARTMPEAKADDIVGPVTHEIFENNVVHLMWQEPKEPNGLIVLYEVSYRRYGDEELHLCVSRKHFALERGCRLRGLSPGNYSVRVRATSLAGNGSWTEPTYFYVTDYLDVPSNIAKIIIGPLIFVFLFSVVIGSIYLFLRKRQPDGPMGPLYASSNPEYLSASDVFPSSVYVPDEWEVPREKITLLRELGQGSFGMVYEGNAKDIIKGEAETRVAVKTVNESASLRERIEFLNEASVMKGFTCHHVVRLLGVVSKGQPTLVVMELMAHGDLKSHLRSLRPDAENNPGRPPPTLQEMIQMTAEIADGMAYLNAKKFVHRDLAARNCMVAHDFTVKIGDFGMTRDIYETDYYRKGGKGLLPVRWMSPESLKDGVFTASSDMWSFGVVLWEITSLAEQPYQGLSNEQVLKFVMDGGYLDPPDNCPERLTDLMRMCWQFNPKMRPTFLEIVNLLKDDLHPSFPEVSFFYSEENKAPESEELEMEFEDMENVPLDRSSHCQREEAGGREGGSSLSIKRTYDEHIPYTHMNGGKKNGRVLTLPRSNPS
smiles,measurement,setting,value
CCc1cc(Nc2nccc(-c3c(-c4ccc(OC)c(C(=O)Nc5c(F)cccc5F)c4)nc4ccccn34)n2)c(OC)cc1N1CCC(N2CCN(S(C)(=O)=O)CC2)CC1,IC50,HT-29,104 nM
same,IC50,[1],> 30000 nM
same,IC50,HeLa,> 20000 nM
same,IC50,[2],60 nM
same,IC50 at 72 h,[3],> 20000 nM
same,Activity,COLO 205 [4],Active
same,Activity,MCF7,5%
same,Activity,NCI-H929,3%
same,Activity,COLO 205 [5],12%
same,inhibition in vivo at 30 mg/kg,[6],> 90%
same,IC50,[7],> 10000 nM
same,IC50,[8],> 25000 nM
same,inhibition,[9],0%
same,inhibition,[10],0%
same,inhibition,[11],21%
same,inhibition,[12],1%
same,inhibition,[13],-10%
same,inhibition,[14],38%
same,inhibition,[15],25%
same,inhibition,[16],24%
same,IC50,Aurora kinase A,159 nM
same,IC50,[17],275 nM
same,IC50,[18],103 nM
same,inhibition,[19],inactive
